Source: ChEMBL document CHEMBL1641460, “Potent and selective thiophene urea-templated inhibitors of S6K” (Bioorg Med Chem Lett, 2011)

How the values were obtained:
[1] = target: Glycogen synthase kinase-3 beta (Homo sapiens) (UniProt P49841); assay: Inhibition of GSK3b at 1 uM
[2] = target: Serine/threonine-protein kinase MARK1 (Homo sapiens) (UniProt Q9P0L2); assay: Inhibition of MARK1 at 10 uM
[3] = target: Serine/threonine-protein kinase Chk2 (Homo sapiens) (UniProt O96017); assay: Inhibition of CHEK2 at 10 uM
[4] = target: 3-phosphoinositide-dependent protein kinase 1 (Homo sapiens) (UniProt O15530); assay: Inhibition of PDPK1 at 10 uM
[5] = target: Rho-associated protein kinase 1 (Homo sapiens) (UniProt Q13464); assay: Inhibition of ROCK1 at 10 uM
[6] = target: RAC-alpha serine/threonine-protein kinase (Homo sapiens) (UniProt P31749); assay: Inhibition of AKT1 at 1 uM
[7] = target: Tyrosine-protein kinase JAK3 (Homo sapiens) (UniProt P52333); assay: Inhibition of JAK3 at 1 uM
[8] = target: Tyrosine-protein kinase ABL1 (Homo sapiens) (UniProt P00519); assay: Inhibition of ABL1 at 1 uM
[9] = target: Protein kinase C zeta type (Homo sapiens) (UniProt Q05513); assay: Inhibition of PRKCZ at 1 uM
[10] = target: Voltage-gated inwardly rectifying potassium channel KCNH2 (Homo sapiens, UniProt Q12809); assay: Displacement of labeled dofetilide from human ERG
[11] = target: Cyclin-dependent kinase 2 (Homo sapiens) (UniProt P24941); assay: Inhibition of CDK2 at 10 uM
[12] = target: Ephrin type-A receptor 2 (Homo sapiens) (UniProt P29317); assay: Inhibition of EPHA2 at 1 uM
[13] = target: Mitogen-activated protein kinase kinase kinase 9 (Homo sapiens) (UniProt P80192); assay: Inhibition of MAP3K9 at 1 uM
[14] = target: Serine/threonine-protein kinase 3 (Homo sapiens) (UniProt Q13188); assay: Inhibition of STK3 at 1 uM
[15] = target: Fibroblast growth factor receptor 1 (Homo sapiens) (UniProt P11362); assay: Inhibition of FGFR1 at 1 uM
[16] = target: Epidermal growth factor receptor (Homo sapiens) (UniProt P00533); assay: Inhibition of EGFR at 1 uM
[17] = target: Aurora kinase A (Homo sapiens) (UniProt O14965); assay: Inhibition of aurora A at 10 uM
[18] = target: Tyrosine-protein kinase BTK (Homo sapiens) (UniProt Q06187); assay: Inhibition of BTK at 1 uM
[19] = target: MAP kinase-activated protein kinase 2 (Homo sapiens) (UniProt P49137); assay: Inhibition of MAPKAPK2 at 1 uM
[20] = target: Tyrosine-protein kinase JAK3 (Homo sapiens) (UniProt P52333); assay: Inhibition of JAK3 at 10 uM
[21] = target: Mitogen-activated protein kinase 14 (Homo sapiens) (UniProt Q16539); assay: Inhibition of MAPK14 at 1 uM
[22] = target: Fibroblast growth factor receptor 1 (Homo sapiens) (UniProt P11362); assay: Inhibition of FGFR1 at 10 uM
[23] = target: Mitogen-activated protein kinase 14 (Homo sapiens) (UniProt Q16539); assay: Inhibition of MAPK14 at 10 uM
[24] = target: Inhibitor of nuclear factor kappa-B kinase subunit epsilon (Homo sapiens) (UniProt Q14164); assay: Inhibition of IKBKE at 10 uM
CYP2C9 = CYP2C9 (Homo sapiens, UniProt P11712); assay: Inhibition of CYP2C9 at 3 uM by LC/MS/MS analysis; assay type: ADME
[25] = target: Glycogen synthase kinase-3 beta (Homo sapiens) (UniProt P49841); assay: Inhibition of GSK3b at 10 uM
[26] = target: Protein kinase C zeta type (Homo sapiens) (UniProt Q05513); assay: Inhibition of PRKCZ at 10 uM
[27] = target: Serine/threonine-protein kinase PAK 4 (Homo sapiens) (UniProt O96013); assay: Inhibition of PAK4 at 10 uM
[28] = target: Calcium/calmodulin-dependent protein kinase type 1 (Homo sapiens) (UniProt Q14012); assay: Inhibition of CAMK1 at 1 uM
[29] = target: Inhibitor of nuclear factor kappa-B kinase subunit beta (Homo sapiens) (UniProt O14920); assay: Inhibition of IKBKB at 10 uM
[30] = target: Cyclin-dependent kinase 6 (Homo sapiens) (UniProt Q00534); assay: Inhibition of CDK6 at 10 uM
[31] = target: Casein kinase II subunit alpha (Homo sapiens) (UniProt P68400); assay: Inhibition of CSNK2A1 at 10 uM
[32] = Half life in human liver microsomes at 1 uM by LC/MS/MS analysis; assay type: ADME, Microsome
Method in brief: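 Test compound incubated with human liver microsomes to measure Phase I metabolic stability. Remaining compound quantified by LC/MS/MS, and stability reported as half-life (T1/2) in minutes.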

[33] = target: Mitogen-activated protein kinase 1 (Homo sapiens) (UniProt P28482); assay: Inhibition of MAPK1 at 1 uM
[34] = target: 3-phosphoinositide-dependent protein kinase 1 (Homo sapiens) (UniProt O15530); assay: Inhibition of PDPK1 at 1 uM
[35] = target: Tyrosine-protein kinase Lck (Homo sapiens) (UniProt P06239); assay: Inhibition of LCK at 1 uM
[36] = target: Serine/threonine-protein kinase PAK 4 (Homo sapiens) (UniProt O96013); assay: Inhibition of PAK4 at 1 uM
[37] = target: Serine/threonine-protein kinase 3 (Homo sapiens) (UniProt Q13188); assay: Inhibition of STK3 at 10 uM
[38] = target: High affinity nerve growth factor receptor (Homo sapiens) (UniProt P04629); assay: Inhibition of NTRK1 at 10 uM
[39] = target: Serine/threonine-protein kinase MARK1 (Homo sapiens) (UniProt Q9P0L2); assay: Inhibition of MARK1 at 1 uM
[40] = target: High affinity nerve growth factor receptor (Homo sapiens) (UniProt P04629); assay: Inhibition of NTRK1 at 1 uM
[41] = target: Serine/threonine-protein kinase Chk1 (Homo sapiens) (UniProt O14757); assay: Inhibition of CHEK1 at 1 uM
[42] = target: Tyrosine-protein kinase ABL1 (Homo sapiens) (UniProt P00519); assay: Inhibition of ABL1 at 10 uM
[43] = target: Protein kinase C beta type (Homo sapiens) (UniProt P05771); assay: Inhibition of PRKCB at 10 uM
[44] = target: Serine/threonine-protein kinase Nek2 (Homo sapiens) (UniProt P51955); assay: Inhibition of NEK2 at 1 uM
[45] = target: Proto-oncogene tyrosine-protein kinase Src (Homo sapiens) (UniProt P12931); assay: Inhibition of SRC at 1 uM

Protein kinase C zeta type (Homo sapiens), sequence (Q05513 whole entry): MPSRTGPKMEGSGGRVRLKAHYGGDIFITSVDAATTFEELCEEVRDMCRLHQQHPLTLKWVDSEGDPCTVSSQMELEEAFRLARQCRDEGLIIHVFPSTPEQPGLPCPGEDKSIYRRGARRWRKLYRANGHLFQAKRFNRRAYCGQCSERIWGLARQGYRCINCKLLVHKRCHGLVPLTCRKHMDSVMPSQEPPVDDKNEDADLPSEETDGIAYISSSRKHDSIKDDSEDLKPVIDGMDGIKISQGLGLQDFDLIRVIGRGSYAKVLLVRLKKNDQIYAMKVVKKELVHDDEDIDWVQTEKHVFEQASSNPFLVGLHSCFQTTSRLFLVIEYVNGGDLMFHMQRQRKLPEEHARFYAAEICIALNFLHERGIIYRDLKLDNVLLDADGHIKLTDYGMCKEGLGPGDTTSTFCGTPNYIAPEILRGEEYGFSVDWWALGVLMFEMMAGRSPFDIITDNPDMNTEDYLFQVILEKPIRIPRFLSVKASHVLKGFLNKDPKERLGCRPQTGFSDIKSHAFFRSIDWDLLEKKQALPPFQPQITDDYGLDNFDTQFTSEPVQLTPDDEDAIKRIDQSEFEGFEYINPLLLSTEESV
Tyrosine-protein kinase ABL1 (Homo sapiens), sequence (P00519 whole entry): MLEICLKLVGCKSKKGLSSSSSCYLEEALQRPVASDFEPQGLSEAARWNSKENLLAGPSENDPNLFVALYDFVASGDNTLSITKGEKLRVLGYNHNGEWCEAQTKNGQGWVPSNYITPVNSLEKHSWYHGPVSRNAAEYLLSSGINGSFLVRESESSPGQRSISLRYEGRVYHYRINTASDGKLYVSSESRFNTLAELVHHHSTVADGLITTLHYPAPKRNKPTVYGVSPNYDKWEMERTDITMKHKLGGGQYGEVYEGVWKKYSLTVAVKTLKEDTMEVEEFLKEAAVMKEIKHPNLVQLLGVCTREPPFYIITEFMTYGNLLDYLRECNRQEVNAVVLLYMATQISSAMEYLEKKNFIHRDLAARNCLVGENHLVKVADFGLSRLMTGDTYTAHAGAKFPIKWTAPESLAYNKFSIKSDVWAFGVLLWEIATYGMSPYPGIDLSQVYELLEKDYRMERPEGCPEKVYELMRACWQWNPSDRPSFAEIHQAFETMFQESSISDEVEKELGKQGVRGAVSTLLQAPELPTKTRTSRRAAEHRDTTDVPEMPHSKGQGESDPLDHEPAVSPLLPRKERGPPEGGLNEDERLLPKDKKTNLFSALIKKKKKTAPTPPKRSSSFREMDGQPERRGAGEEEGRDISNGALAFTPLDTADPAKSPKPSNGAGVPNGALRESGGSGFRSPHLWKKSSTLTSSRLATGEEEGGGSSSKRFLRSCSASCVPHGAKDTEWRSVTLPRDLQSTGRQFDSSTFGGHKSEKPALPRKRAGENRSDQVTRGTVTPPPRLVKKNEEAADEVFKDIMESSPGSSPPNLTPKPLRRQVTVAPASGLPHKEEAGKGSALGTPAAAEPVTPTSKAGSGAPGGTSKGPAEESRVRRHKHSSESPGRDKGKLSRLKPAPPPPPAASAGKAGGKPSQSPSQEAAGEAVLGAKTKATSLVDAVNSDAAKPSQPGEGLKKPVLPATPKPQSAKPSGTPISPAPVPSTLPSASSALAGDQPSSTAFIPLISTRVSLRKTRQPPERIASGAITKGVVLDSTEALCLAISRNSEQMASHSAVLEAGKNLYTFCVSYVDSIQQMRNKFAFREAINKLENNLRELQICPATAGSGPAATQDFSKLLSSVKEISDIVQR
Serine/threonine-protein kinase 3 (Homo sapiens), sequence (Q13188 whole entry): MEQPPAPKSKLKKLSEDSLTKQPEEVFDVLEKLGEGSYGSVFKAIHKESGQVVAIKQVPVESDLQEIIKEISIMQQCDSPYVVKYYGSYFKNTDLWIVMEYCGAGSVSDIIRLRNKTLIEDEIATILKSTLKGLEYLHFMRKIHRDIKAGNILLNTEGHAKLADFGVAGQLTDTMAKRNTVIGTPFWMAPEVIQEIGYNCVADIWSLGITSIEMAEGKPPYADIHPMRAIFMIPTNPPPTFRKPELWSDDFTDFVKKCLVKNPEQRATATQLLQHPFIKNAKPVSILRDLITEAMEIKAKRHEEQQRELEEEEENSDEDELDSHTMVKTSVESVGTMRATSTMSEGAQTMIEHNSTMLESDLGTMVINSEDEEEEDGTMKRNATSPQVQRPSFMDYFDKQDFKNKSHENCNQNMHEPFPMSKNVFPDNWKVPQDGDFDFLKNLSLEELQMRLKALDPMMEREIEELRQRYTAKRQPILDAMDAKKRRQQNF
Glycogen synthase kinase-3 beta (Homo sapiens), sequence (P49841 whole entry, looked up): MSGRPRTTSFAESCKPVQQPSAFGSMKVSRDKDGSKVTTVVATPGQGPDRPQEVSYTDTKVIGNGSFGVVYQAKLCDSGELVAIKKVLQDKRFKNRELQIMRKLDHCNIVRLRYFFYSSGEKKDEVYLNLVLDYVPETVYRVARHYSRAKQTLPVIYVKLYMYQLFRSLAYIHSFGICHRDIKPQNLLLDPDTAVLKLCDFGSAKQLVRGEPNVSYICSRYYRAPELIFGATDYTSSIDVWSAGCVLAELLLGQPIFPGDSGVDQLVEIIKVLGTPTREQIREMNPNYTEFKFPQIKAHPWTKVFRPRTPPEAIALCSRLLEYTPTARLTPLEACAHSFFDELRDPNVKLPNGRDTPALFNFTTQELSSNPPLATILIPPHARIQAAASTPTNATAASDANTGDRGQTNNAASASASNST
3-phosphoinositide-dependent protein kinase 1 (Homo sapiens), sequence (O15530 whole entry): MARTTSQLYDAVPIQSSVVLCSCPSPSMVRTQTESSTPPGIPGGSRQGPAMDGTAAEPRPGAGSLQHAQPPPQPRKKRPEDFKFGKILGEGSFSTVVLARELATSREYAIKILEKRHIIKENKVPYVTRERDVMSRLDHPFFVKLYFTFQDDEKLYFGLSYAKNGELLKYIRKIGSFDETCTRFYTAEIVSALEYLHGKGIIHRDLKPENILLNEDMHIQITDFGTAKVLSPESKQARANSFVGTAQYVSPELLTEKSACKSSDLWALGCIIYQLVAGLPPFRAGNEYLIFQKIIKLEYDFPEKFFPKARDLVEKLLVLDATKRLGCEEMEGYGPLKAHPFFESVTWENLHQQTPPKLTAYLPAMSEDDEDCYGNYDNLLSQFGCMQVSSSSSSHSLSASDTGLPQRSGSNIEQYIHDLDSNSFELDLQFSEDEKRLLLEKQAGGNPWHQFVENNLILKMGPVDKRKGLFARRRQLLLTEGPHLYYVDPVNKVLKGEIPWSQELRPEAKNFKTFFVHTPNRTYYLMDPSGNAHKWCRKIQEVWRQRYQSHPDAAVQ
Tyrosine-protein kinase JAK3 (Homo sapiens), sequence (P52333 whole entry, looked up): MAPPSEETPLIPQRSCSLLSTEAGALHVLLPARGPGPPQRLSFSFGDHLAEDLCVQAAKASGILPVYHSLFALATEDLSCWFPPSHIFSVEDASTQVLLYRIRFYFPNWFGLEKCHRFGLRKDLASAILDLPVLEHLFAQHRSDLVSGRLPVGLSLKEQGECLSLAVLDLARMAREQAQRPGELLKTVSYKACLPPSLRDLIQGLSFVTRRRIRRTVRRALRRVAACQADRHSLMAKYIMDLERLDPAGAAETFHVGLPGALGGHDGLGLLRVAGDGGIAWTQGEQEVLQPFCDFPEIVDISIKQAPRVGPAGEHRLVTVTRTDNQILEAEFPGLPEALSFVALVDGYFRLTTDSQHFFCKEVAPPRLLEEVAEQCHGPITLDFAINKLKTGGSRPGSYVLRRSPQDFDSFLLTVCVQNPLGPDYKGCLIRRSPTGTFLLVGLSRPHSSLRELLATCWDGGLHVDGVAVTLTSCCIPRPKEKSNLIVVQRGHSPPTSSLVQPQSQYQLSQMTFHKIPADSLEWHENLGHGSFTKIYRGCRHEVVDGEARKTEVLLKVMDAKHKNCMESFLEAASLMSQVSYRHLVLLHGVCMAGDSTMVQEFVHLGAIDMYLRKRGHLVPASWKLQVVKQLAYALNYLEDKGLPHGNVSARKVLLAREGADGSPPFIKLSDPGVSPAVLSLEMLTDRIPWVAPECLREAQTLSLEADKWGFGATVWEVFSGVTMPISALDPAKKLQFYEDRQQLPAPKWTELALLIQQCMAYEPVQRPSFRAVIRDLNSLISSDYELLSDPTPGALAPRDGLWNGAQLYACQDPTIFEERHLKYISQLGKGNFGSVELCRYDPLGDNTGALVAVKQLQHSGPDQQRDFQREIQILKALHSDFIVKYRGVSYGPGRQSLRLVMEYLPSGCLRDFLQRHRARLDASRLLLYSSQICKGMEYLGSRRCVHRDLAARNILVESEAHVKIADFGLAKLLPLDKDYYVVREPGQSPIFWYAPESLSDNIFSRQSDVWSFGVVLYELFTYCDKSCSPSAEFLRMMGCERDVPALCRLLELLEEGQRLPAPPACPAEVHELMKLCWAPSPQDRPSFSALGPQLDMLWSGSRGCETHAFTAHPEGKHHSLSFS
High affinity nerve growth factor receptor (Homo sapiens), sequence (P04629 33-796 limits assumed): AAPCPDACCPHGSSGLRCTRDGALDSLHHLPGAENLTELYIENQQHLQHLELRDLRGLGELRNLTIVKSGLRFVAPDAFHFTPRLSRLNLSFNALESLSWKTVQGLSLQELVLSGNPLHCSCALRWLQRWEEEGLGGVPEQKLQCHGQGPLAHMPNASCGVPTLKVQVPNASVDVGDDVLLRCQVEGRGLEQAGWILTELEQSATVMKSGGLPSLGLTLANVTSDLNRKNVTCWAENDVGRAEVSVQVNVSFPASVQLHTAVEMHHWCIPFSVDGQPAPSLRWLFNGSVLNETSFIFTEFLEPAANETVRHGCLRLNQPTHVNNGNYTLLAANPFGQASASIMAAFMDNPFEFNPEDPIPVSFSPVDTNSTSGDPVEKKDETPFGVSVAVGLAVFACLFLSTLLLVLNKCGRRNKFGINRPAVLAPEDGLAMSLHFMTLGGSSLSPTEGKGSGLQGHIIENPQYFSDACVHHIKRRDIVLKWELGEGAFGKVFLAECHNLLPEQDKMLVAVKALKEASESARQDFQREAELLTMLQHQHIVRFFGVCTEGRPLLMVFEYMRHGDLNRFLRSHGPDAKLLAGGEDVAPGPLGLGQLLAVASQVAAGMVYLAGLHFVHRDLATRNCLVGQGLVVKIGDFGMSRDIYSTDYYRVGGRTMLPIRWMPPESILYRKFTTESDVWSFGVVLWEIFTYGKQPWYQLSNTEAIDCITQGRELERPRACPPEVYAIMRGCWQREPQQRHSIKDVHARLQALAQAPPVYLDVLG

Structure (SMILES): CC(C)(C)c1cc(C(=O)O)c(NC(=O)Nc2ccc3[nH]ncc3c2)s1
- inhibition [1]: 10%
- inhibition [2]: 20%
- inhibition [3]: 20%
- inhibition [4]: 20%
- inhibition [5]: 10%
- inhibition [6]: 0%
- inhibition [7]: 40%
- inhibition [8]: 0%
- inhibition [9]: 20%
- inhibition (INH) [10]: 0%
- inhibition [11]: 10%
- inhibition [12]: 10%
- inhibition [13]: 20%
- inhibition [14]: 0%
- inhibition [15]: 0%
- inhibition [16]: 10%
- inhibition [17]: 0%
- inhibition [18]: 0%
- inhibition [19]: 10%
- inhibition [20]: 40%
- inhibition [21]: 10%
- inhibition [22]: 0%
- inhibition [23]: 10%
- inhibition [24]: 10%
- inhibition at 3 µM (CYP2C9): 55%
- inhibition [25]: 10%
- inhibition [26]: 20%
- inhibition [27]: 0%
- inhibition [28]: 10%
- inhibition [29]: 10%
- inhibition [30]: 0%
- inhibition [31]: 30%
- half-life at 1 µM [32]: > 2 h
- inhibition [33]: 10%
- inhibition [34]: 20%
- inhibition [35]: 0%
- inhibition [36]: 0%
- inhibition [37]: 0%
- inhibition [38]: 10%
- inhibition [39]: 20%
- inhibition [40]: 10%
- inhibition [41]: 10%
- inhibition [42]: 0%
- inhibition [43]: 10%
- inhibition [44]: 10%
- inhibition [45]: 0%
